Calls of active or inactive are those of the source. The rule behind the calls is not given here.
Key:
P2Y purinoceptor 2 = P2Y purinoceptor 2 (Homo sapiens, UniProt P41231); assay: Agonist activity at human P2Y2 receptor expressed in human 1321N1 cells assessed as increase in intracellular calcium concentration by dual-excitation spectrofluorimetric analysis; type: functional, cell-based
How it was run: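 1321N1 astrocytoma cells stably expressing the receptor (turkey P2Y1, human P2Y2, human P2Y4, rat P2Y6) were grown with G-418 selection. Fura-2-loaded cell suspensions were exposed at 37 °C in 10 mM HEPES-buffered saline pH 7.4 with 1 mM CaCl2 and 1 mM MgCl2. Peak [Ca2+]i rise was measured over a range of concentrations to derive EC50.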

[1] = target: T1, Ectonucleotide pyrophosphatase/phosphodiesterase family member 1 (Homo sapiens) (UniProt P22413); assay: Activity of human NPP1 expressed in human 293T cells assessed as drug hydrolysis at 100 uM after 20 mins by reverse-phase HPLC relative to p-nitrophenyl-thymidine-5-monophosphate; type: cell-based; set-up: scale not given: the % may be the effect or the level left
T1 sequence (whole entry): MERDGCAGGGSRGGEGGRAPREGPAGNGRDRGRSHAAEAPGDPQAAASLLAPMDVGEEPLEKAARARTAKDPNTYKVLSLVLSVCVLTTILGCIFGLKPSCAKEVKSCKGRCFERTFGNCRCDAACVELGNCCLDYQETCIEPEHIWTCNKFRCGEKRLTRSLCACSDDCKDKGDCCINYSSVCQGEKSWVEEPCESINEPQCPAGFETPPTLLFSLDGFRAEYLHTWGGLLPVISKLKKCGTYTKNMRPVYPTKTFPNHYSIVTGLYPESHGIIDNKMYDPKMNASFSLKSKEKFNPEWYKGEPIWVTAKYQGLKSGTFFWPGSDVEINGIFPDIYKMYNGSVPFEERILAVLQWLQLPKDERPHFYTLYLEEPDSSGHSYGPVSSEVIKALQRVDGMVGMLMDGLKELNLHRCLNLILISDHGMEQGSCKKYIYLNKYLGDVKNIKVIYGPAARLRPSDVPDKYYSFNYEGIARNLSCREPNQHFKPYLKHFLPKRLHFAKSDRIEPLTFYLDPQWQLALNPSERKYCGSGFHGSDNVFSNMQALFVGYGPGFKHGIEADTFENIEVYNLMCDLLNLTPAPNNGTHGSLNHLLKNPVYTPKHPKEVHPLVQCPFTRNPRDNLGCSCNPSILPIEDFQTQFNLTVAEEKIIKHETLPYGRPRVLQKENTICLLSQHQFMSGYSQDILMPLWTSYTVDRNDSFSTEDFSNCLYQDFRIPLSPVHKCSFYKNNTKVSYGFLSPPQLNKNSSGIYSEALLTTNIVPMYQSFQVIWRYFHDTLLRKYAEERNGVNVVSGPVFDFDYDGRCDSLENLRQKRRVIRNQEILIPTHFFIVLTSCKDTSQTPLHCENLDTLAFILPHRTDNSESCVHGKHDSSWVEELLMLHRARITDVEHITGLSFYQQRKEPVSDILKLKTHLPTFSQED
How it was run: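 Crude extract of 293T cells transfected with human NPP1 or NPP3, pre-incubated 3 min at 37 °C in 1 mM CaCl2, 140 mM NaCl, 5 mM KCl, 50 mM Tris pH 8.5. Substrate at 100 µM final for 20 min, stopped in ice-cold perchloric acid and neutralized with KOH. Loss of analogue quantified by reverse-phase HPLC with ion-pair phosphate mobile phase pH 7.0. pnp-TMP (p-nitrophenol at 410 nm) served as the 100% reference.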

[2] = target: T2, Ectonucleoside triphosphate diphosphohydrolase 1 (Homo sapiens) (UniProt P49961); assay: Inhibition of human NTPDase 1 expressed in human 293T cells; type: cell-based
T2 sequence (whole entry): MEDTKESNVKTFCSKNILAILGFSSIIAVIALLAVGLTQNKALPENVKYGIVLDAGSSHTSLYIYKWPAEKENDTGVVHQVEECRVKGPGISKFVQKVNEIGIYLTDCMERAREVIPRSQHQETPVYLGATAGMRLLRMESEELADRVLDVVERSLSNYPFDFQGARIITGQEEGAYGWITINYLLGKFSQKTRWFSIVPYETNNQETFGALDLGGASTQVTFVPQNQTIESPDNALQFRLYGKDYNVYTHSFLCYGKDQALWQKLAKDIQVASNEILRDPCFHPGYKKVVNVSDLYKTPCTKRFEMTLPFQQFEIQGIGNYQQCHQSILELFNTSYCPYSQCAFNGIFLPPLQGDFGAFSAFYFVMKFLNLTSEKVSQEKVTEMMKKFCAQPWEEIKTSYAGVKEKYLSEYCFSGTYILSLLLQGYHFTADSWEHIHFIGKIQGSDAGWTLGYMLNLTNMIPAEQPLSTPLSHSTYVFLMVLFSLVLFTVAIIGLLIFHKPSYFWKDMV

[3] = target: P2Y purinoceptor 1 (Meleagris gallopavo) (UniProt P49652); assay: Antagonist activity at turkey P2Y1 receptor expressed in human 1321N1 cells assessed as inhibition of 2-MeS-ADP-induced increase in intracellular calcium concentration by dual-excitation spectrofluorimetric analysis; type: functional, cell-based
P2Y purinoceptor 1 (Meleagris gallopavo), sequence (P49652 whole entry): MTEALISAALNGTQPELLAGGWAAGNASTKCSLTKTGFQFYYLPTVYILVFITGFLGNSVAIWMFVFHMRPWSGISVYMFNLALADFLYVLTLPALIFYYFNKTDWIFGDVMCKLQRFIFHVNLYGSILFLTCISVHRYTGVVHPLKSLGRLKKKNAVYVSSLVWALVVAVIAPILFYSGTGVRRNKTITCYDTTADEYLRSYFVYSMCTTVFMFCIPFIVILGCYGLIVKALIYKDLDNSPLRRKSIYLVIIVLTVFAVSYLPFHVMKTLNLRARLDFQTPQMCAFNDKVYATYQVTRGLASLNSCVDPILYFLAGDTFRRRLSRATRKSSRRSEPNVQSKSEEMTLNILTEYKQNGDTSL
How it was run: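 Fura-2-loaded suspensions of stably transfected 1321N1 cells were assayed at 37 °C in HEPES-buffered saline pH 7.4 with 1 mM Ca2+ and Mg2+. […] [Ca2+]i was read by dual-excitation spectrofluorometry.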

P2Y purinoceptor 2, sequence (P41231 whole entry): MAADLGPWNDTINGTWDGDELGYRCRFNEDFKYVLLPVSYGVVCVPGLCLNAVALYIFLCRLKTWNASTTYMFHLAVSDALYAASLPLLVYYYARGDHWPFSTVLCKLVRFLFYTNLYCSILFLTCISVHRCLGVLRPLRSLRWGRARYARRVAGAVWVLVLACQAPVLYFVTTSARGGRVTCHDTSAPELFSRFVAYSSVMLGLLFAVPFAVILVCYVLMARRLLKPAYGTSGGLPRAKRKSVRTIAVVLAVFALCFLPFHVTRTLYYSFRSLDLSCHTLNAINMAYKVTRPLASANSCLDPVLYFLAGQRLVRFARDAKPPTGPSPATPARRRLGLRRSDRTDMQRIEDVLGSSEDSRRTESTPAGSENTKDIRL

Compound | Activity (P2Y purinoceptor 2) | Activity [1] | Activity [2] | Activity [3]
CSc1nc(N)c2ncn([C@@H]3O[C@H](COP(=O)(O)OP(=O)(O)CP(=O)(O)O)[C@@H](O)[C@H]3O)c2n1 | inactive | 23% | inactive | inactive
BP(=O)(OC[C@H]1O[C@@H](n2cnc3c(N)ncnc32)[C@H](O)[C@@H]1O)OP(=O)(O)CP(=O)(O)O (some centres undefined) | inactive | 0% | inactive | 
BP(=O)(OC[C@H]1O[C@@H](n2cnc3c(N)nc(SC)nc32)[C@H](O)[C@@H]1O)OP(=O)(O)CP(=O)(O)O (single isomer, unassigned; diastereomer A) | inactive | 0% | inactive | inactive
BP(=O)(OC[C@H]1O[C@@H](n2cnc3c(N)nc(SC)nc32)[C@H](O)[C@@H]1O)OP(=O)(O)CP(=O)(O)O (single isomer, unassigned; diastereomer B) | inactive | < 1% | inactive | inactive
BP(=O)(OC[C@H]1O[C@@H](n2cnc3c(N)ncnc32)[C@H](O)[C@@H]1O)OP(=O)(O)CP(=O)(O)O (single isomer, unassigned; diastereomer B) | inactive | 4% | inactive | inactive
